Experiments:
HSV-1 McKrae strain = test: Plaque reduction assay, HSV-1 in Vero cells; format: cell-based, herpes simplex virus type 1; settings: Human alphaherpesvirus 1, Vero, 96 h
Outline: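 Confluent Vero monolayers in 24-well plates infected with 100 pfu McKrae strain per well, adsorbed 1 h at 37°C, washed with Hanks' BSS. Agar overlay containing compound dilutions applied to triplicate wells, alongside triplicate cell and virus controls. Day 4: methanol:acetic acid (3:1) fixation, 1% crystal violet stain, plaque count. IC50 calculated from dose-response plots; selectivity index taken as TC50/IC50.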

Vero cells = test: Initial cytotoxicity study; format: cell-based, African green monkey; settings: at 100 μM concentration
Outline: (§1)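 Confluent monolayers in triplicate wells of 24-well plates, exposed to compounds diluted from 0.1M DMSO stocks in growth medium (final 10−4 M to 10−8 M). A DMSO co-solvent control was run for each dilution and compared with cell controls. Cytotoxicity scored by abnormal morphology: clumping, detachment or rounding up of cells. Scored +/−.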

A549 cells = test: Initial cytotoxicity study; format: cell-based, Human; settings: at 100 μM concentration
Outline: as §1

| SMILES | IC50 (HSV-1 McKrae strain) [nM] | Cytotoxicity (Vero cells) | Cytotoxicity (A549 cells) |
| --- | --- | --- | --- |
| Nc1nc2c(ncn2COCCO)c(=O)[nH]1 [Acyclovir, acyclovir] | 1800 | − (Vero cells) | – |
| Nc1ccn(C[C@@H](CO)OCP(=O)(O)O)c(=O)n1 [Cidofovir] | – | – | − (A549 cells) |
